Measured values: ChEMBL document CHEMBL4513216, “Probing the Open Global Health Chemical Diversity Library for Multistage-Active Starting Points for Next-Generation Antimalarials” (ACS Infect Dis, 2020)

Assay: Toxicity liver stage against HepG2, at 10uM
Assay type: cell-based
Design: test concentration 10 uM, cell line HepG2-A16-CD81EGFP
Conditions: human, HepG2-A16-CD81EGFP cells; read-out: INHIBITION
Summary of the method: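 Uninfected HepG2-A16-CD81EGFP cells, 3 × 10^3 per well, 1536-well, plated on prespotted compound at 10 μM final, parasite-free screening media added to match infected plates; puromycin 10 μM positive, DMSO 0.5% negative; run in parallel with 48 h PbLuc assay at 37 °C, 5% CO2; viability by CellTiter-Glo luminescence, normalized to controls.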

Structure (SMILES) | cytotoxicity at 10 µM [%]
COC(=O)C1CCN(C(=O)CN2CCN(c3cccc(C)c3)CC2)CC1 | -17.5
COc1ccc(NC(=O)Nc2c(O)c3ccccc3oc2=O)cc1 | -9.87
Cc1nn(C)cc1CN1CCCCCC1c1ccccc1Cl (configuration not stated) | 7.49
Cc1cnc2n(c1=O)C(CC(=O)NCc1ccco1)CS2 (configuration not stated) | -5.52
O=S(=O)(c1cccnc1)N1CCN(Cc2nc(-c3ccco3)cs2)CC1 | 5.94
COc1ncccc1C(=O)N1CC(c2nc(-c3ccccn3)no2)C1 | 3.19
CSCC(C)(O)CNS(=O)(=O)Cc1ccc(F)cc1 (configuration not stated) | -1.12
CN(C)CC(=O)N1CCC2(CC1)CN(Cc1ccccc1)C2 | 5.03
O=C(c1ccco1)N1CCC2(CCC(=O)N2Cc2ccccc2)CC1 | 7.59
CCN1C(=O)CC(c2ccccc2)C12CCN(c1ncc(C)cn1)CC2 (configuration not stated) | -2.6
CC(=O)NCC(=O)N1CCc2nc(C)nc(C)c2CC1 | -12
CCn1c(O)c(C(C)=O)c2cc(C)ccc21 | -8.24
CCCNC(=O)CSc1nnc2[nH]c(=O)cc(CC)n12 | -17.3
Cn1c(C(F)(F)F)nn(CCNC(=O)NCc2ccccc2)c1=O | -27.3
O=C(c1ccnn1COc1ccc(Cl)cc1)N1CCSCC1 | -4.56
Cc1cc(=O)n(CC(=O)NCC2CCCO2)c(-c2cccc(Cl)c2)n1 (configuration not stated) | -11
CN1C[C@@H](C(=O)NC(C)(C)C)[C@@]2(COc3ccc(F)cc3C2=O)C1 | 1.5
Cc1nc(C2CCN(C(=O)c3ccn(C)n3)CC2)c2sccn12 | -4.66
CN(C)S(=O)(=O)N1CCCC1c1cccc(-n2ccnc2)n1 (configuration not stated) | -3.75
Cc1ncsc1CN1CC[C@](C)(O)[C@@H](Oc2cccc(F)c2)C1 | -14.8
CC(=O)N1CCCC(c2ccc(Nc3nc(C)cc(C)n3)cn2)C1 (configuration not stated) | -4.09
Cc1ccc(O)c(CNc2cccc(CN3CCSCC3)c2)n1 | -7.94
COc1ccc(-c2nc(CSC3CCCCNC3=O)co2)cc1 (configuration not stated) | 20.9

Structure (SMILES) | cytotoxicity at 10 µM [%]
COc1ccccc1CC(C)CC(=O)NC(C)C (configuration not stated) | 6.16
CCc1ccsc1C(=O)N(C)CCc1ccncc1 | -0.386
CCn1cc(C(=O)NCC2(C(N)=O)CCOCC2)c2ccccc21 | 0.969
N#CCCn1cnc2c(Br)cccc2c1=O | 4.65
CCC(C)C(=O)N(C)Cc1cc(F)ccc1N1CCC(OC)CC1 (configuration not stated) | -5.41
O=C1CCN(C(=O)C2(c3ccc(Br)cc3)CC2)CCN1 | 1.56
Cc1nn(C)c(Cl)c1C1CCCN1CC(=O)N1CCOCC1 (configuration not stated) | 3.41
O=S(=O)(c1ccc(F)cc1F)N1CCCCC1c1nnc2n1CCCC2 (configuration not stated) | 2.22
COc1ccccc1C(CNC(=O)NCc1cc[nH]n1)N1CCCC1 (configuration not stated) | -0.634
CSC(C)(C)CNC(=O)NC1CCN(CC(F)F)CC1 | -5.12
CCNC(=O)CCC(=O)NC1(c2cccc(Br)c2)CC1 | 8.64
COc1cccnc1NC(=O)COc1ccc(F)cc1F | 8.68
O=C(NC1CCC(C(=O)N2CCSCC2)CC1)N1CCC1 (configuration not stated) | 12.7
Cc1cnn(CC2CCCCN2CC(=O)Nc2cccnc2)c1 (configuration not stated) | 3.5
CC(C)N(C)C(=O)C1CCN(Cc2cc3c(cc2O)CCC3)CC1 | 6.15
CC(C)NC(=O)CN(C)C1CCN(c2cnc3ccccc3n2)CC1 | -6.14
COCC(C)(CCO)NC(=O)Nc1cccc(F)c1C (configuration not stated) | 7.94
CCc1nn(C)c2[nH]nc(NC(=O)c3ccccc3COC)c12 | 6.16
O=C(Nc1ccc(F)cc1)N(CCC(F)(F)F)C[C@H](O)CO | -7.8
COc1cccc(CC(=O)NC2CCCc3cn[nH]c32)c1 (configuration not stated) | 12.5
CC(C)CSCCCNC(=O)C1CCOC1 (configuration not stated) | -5.81
Cn1nccc1NCc1cc2cc(F)ccc2o1 | 8.57
Cc1ccc(C)c(OCc2nnc(SCC3CCCN(C)C3)o2)c1 (configuration not stated) | 5.24

Structure (SMILES) | cytotoxicity at 10 µM [%]
Cc1cnc2c(c1)N(C(=O)c1ccc(=O)n(C)c1)CCO2 | 0.965
COc1ccc(-n2cnnc2SCCC#N)cn1 | 22.2
CCC(CNC(=O)c1cc(OC)ccc1Br)N1CCc2ccccc2C1 (configuration not stated) | -6.78
CN(C(=O)c1cccc(C(=O)NCC(F)(F)F)c1)c1ccccc1 | -14.8
Cc1cccc(N2CCOCC3(C2)CN(c2cncnc2)C(=O)CO3)n1 (configuration not stated) | 5.88
Cn1ccc(C(=O)NC2CCC23CCN(C(=O)c2ccccn2)CC3)c1 (configuration not stated) | -71.7
COCCO[C@@H]1CCN(C(=O)c2ccc[nH]2)[C@H]1Cc1cnn(C)c1 | -71.7
O=C(c1cc(C2CC2)on1)N1CC[C@]2(C[C@H](Oc3cccnc3)CO2)C1 | -9.63
CC(=O)N1CCC(n2nccc2-c2cnc(N3CCCC3)nc2)CC1 | -0.00173
CO[C@H]1C[C@@H](O)C12CCN(CCCOc1ccc(C(N)=O)cc1)CC2 | -5.66
CNc1ccc(C)cc1C(=O)N1CCCC2(CCNC2)C1 (configuration not stated) | -6.63
O=C(CN1C(=O)CCNC1=O)N1CCC(c2ccc(F)cc2)C1 (configuration not stated) | 4.3
N#Cc1ccccc1CN1CCCC(c2nccn2CC2CC2)C1 (configuration not stated) | 2.84
CSCc1nc(CCNC(=O)c2cnn(C(C)C)c2)cs1 | -7.91
O=C(NC1CCCN(CCCc2ccccc2)C1)C1=CCCCC1 (configuration not stated) | -0.739
N#Cc1c(N)nc2c(c1-c1c[nH]nc1C1CCCCC1)CNCC2 | 0.787
O=C(CCc1cc2n(n1)CCCN(C(=O)[C@H]1CCCO1)C2)NC1CC1 | 4.78
O=C(c1cncc(NCC2COc3ccccc3C2)n1)N1CCCC1 (configuration not stated) | -6.53
Cc1c(C(=O)NCCC2CN(C)CCO2)n(C)c2c(C)cccc12 (configuration not stated) | -3.83
Cc1cccc2[nH]c(C3CCN(C(=O)c4cccnn4)CC3)nc12 | 11.2
CCOc1ccc(CN2CCNC(C(=O)NC3CC3)C2)cc1CO (configuration not stated) | 2.95
CSc1nccc(-c2cccc(-c3ccn(CC4COCCO4)n3)c2)n1 (configuration not stated) | -7.92
COC(=O)N1CCN(Cc2ccccc2Cl)CC1 | -0.227

Structure (SMILES) | cytotoxicity at 10 µM [%]
COCCN(Cc1cnn(C)c1)CC1CCN(C(C)C)CC1 | -9
COCC(O)CNC(=O)c1coc(COc2ccc3sc(C)nc3c2)n1 (configuration not stated) | 10.8
Cc1ccc(CN2CCC(c3nnc(CN4CCCCC4)n3C)CC2)o1 | -5.1
CCn1cc(CN2CCCn3nc(CCC(=O)NCCO)cc3C2)cn1 | -18.2
COc1ccc(OCc2nc(C(=O)N3CC(O)C3)co2)cc1 | -9.29
Cn1c(=O)c2cc(C(=O)NCCOc3ccccc3)ccc2n(C)c1=O | -4.69
Cc1cc(Br)c(O)c(-c2nc(N3CCOCC3)sc2C)c1 | 74.4
CNC(=O)C1(c2cnccn2)CCCN1C(=O)c1ccn(C)n1 (configuration not stated) | -5.15
c1ccc(-c2nnc3n2CCN(Cc2ccc4c(c2)OCCO4)C3)cc1 | 7.66
O=C(CCCN1CCOC1=O)Nc1cnn(-c2ccccc2Cl)c1 | -4.56
O=C(CCc1cccc(Cl)c1Cl)N1CCOCC1c1ncon1 (configuration not stated) | -2.33
CC(C)c1ncc2c(n1)CN(Cc1nc(-c3cccnc3)no1)CC2 | -18.7
COCCOc1cccc(C(=O)N2CCCC(n3ccnc3)C2)c1 (configuration not stated) | -17.1
CC(C)n1cc(CN2CCCN(C(=O)CN3CCCC3=O)CC2)cn1 | -27.5
Cc1cnn(CC(=O)N2CCCN(Cc3cnn(C(C)C)c3)CC2)c1 | -12.3
Cc1ncsc1C(=O)N(Cc1ccccc1)C1CC1 | -6.48
CCOc1ccccc1OC1CCN(C(=O)c2c[nH]nn2)CC1 | -2.48
COc1ccc2c(c1)CCN2Cc1nc2c(cnn2C)c(=O)[nH]1 | -10.3
CN(Cc1ccsc1)C(=O)Nc1ccc(N(C)C)nc1 | -3.08
CCCc1n[nH]c(C2CN(C(=O)c3cc4c(s3)CCC4)CCO2)n1 (configuration not stated) | -10.1
CN1CCOC(CNCc2coc(-c3ccc(Cl)cc3)n2)C1 (configuration not stated) | -9.99
CCN(CC)C(CNC(=O)c1c(C)noc1C(C)C)c1ccsc1 (configuration not stated) | -12.2
Fc1ccc(-c2nc(CN3CCCC3Cn3cncn3)co2)cc1F (configuration not stated) | -5.58

Structure (SMILES) | cytotoxicity at 10 µM [%]
Cc1cc(C)n(C2CN(CC(O)c3cc(F)ccc3F)C2)n1 (configuration not stated) | -15.1
CC(C)c1nc(CN(C)C2CCN(CCS(C)(=O)=O)C2)no1 (configuration not stated) | -13.4
NC(=O)CN1CCCN(C(=O)Cc2cccc(C(F)(F)F)c2)CC1 | -3.05
CNc1snc(C)c1C(=O)N1CCCC(n2ccnc2)C1 (configuration not stated) | -13.8
CC(C)c1nc(C2CCCN2Cc2cc(=O)n(C)c(=O)n2C)no1 (configuration not stated) | -10.7
c1nc(N2CCOC(Cn3cncn3)C2)c2cc[nH]c2n1 (configuration not stated) | -7.97
Cc1ccc(CC(=O)N2CCCC2Cn2nc(C)cc2C)cn1 (configuration not stated) | -9.24
CC(Cn1cccn1)NCc1csc(COc2ccc(F)cc2)n1 (configuration not stated) | 5.84
CN(C)S(=O)(=O)c1ccc(CN2CCCC2c2ccccc2)o1 (configuration not stated) | -5.72
Cc1cnn(CC2CN(Cc3nnc(C4CC4)o3)CCO2)c1 (configuration not stated) | -11.8
Cc1nc(CN2CCN(Cc3nccn3C)CC2)no1 | 3.44
Cc1cc(NC(=O)CN2CCOC(Cn3cccn3)C2)n(C)n1 (configuration not stated) | 5.56
COc1ccc(CN2CC[C@@H](O)[C@@H]2Cc2cnn(C)c2)cc1 | -68.3
COc1c(CNCCNC(=O)c2cccc(C)c2)c(C)nn1C | -6.64
CCc1ccc(CN2CCC3(CC2)CNC(=O)CO3)o1 | -16.5
c1cnc(N2CC3(CCN(C4CCOCC4)CC3)c3ccccc32)nc1 | -6.32
O=C([C@@H]1C[C@@H]2CCN(Cc3ccc4c(c3)OCO4)C[C@@H]2O1)N1CCCC1 | -2.46
CC[C@H](N)Cn1nc(-c2cccs2)oc1=O | 1.75
Cn1cnc2c1C(COCC1CCOCC1)CN(c1ncccn1)C2 (configuration not stated) | -74.1
Cc1cc(C(=O)N2CCCC3(COCCN(c4ncccn4)C3)C2)[nH]n1 (configuration not stated) | -3.58
